Measurements from ChEMBL document CHEMBL4393700, “Novel resveratrol-based flavonol derivatives: Synthesis and anti-inflammatory activity in vitro and in vivo” (Eur J Med Chem, 2019).
Blank lines part the entries; values can stand above or below the molecule they belong to. Active and inactive are the calls of the source. No cut-off for these calls is given here.

Columns and labels:
Mus musculus [1] = test: Antiinflammatory activity in C57/BL6 mouse ALI model assessed as reduction in LPS-induced alveolar hemorrhage at 10 to 20 mg/kg, ip pretreated for 30 mins followed by LPS challenge and measured after 48 hrs by H and E staining based histopathological analysis; type: functional, organism-based
Method in brief: (§1)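 Male C57BL/6 mice, 18~22 g, acclimatized one week; 40 randomly split into control, LPS, and two LPS groups pretreated i.p. (10 or 20 mg/kg) 30 min before LPS (methods: 20 mg/kg tail vein; legend: 5 mg/kg intratracheal). Saline i.p. to controls. Sacrificed 48 h after LPS; read-outs lung MPO, body weight, upper right lobe wet/dry ratio (dried at 60 °C until constant), H&E on paraformaldehyde-fixed paraffin sections.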

RAW264.7 [2] = test: Antiinflammatory activity in mouse RAW264.7 cells assessed as reduction in LPS-induced IL-6 production pretreated for 1 hr followed by LPS stimulation and measured after 24 hrs by ELISA; type: functional, cell-based
Method in brief: (§2)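 RAW264.7 seeded 6×10^4 cells/well, cultured 24 h; 1 h pretreatment at 10, 5, 2.5, 1.25 or 0.625 µM, then LPS 0.5 µg/mL for 24 h. IL-6 and TNF-α in conditioned medium quantified by ELISA.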

RAW264.7 [3] = test: Antiinflammatory activity in mouse RAW264.7 cells assessed as inhibition of LPS-induced NO production at 10 uM pretreated for 1 hr followed by LPS stimulation and measured after 24 hrs by Griess reagent based assay; type: functional, cell-based
Method in brief: (§3)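 RAW264.7 in DMEM/10% FBS with penicillin-streptomycin, 37 °C, 5% CO2; seeded 6×10^4 cells/well, grown 24 h, pretreated 1 h with test agent (10 µM screen; 10, 5, 2.5, 1.25, 0.625 µM for concentration series), then LPS 0.5 µg/mL for 24 h. Supernatant nitrite measured with Griess reagent.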

RAW264.7 [4] = test: Effect on total JNK protein expression level in LPS-induced mouse RAW264.7 cells pretreated for 1 hr followed by LPS stimulation and measured after 30 mins by Western blot analysis; type: ADME, cell-based; conditions: raw264.7, 0.5 h
Method in brief: (§4)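 RAW264.7 seeded 3×10^5 cells/well, 24 h; pretreated 1 h at 0.5, 1 or 2 µM, then LPS 0.5 µg/mL for 30 min. RIPA lysates (PMSF, phosphatase inhibitors) on 12% SDS-PAGE, PVDF; primary antibodies overnight 4 °C, HRP secondary 1:5000. Probed phospho/total ERK, JNK, p38, p-IκB, IκB, p-p65, p65, β-actin; three independent experiments.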

RAW264.7 [5] = test: Effect on total ERK expression level in LPS-induced mouse RAW264.7 cells pretreated for 1 hr followed by LPS stimulation and measured after 30 mins by Western blot analysis; type: ADME, cell-based; conditions: raw264.7, 0.5 h; method in brief: as §4
RAW264.7 [6] = test: Antiinflammatory activity in mouse RAW264.7 cells assessed as reduction in LPS-induced NO production pretreated for 1 hr followed by LPS stimulation and measured after 24 hrs by Griess reagent based assay; type: functional, cell-based; method in brief: as §3
RAW264.7 [7] = test: Effect on total p38 expression level in LPS-induced mouse RAW264.7 cells pretreated for 1 hr followed by LPS stimulation and measured after 30 mins by Western blot analysis; type: ADME, cell-based; conditions: raw264.7, 0.5 h; method in brief: as §4
RAW264.7 [8] = test: Antiinflammatory activity in mouse RAW264.7 cells assessed as reduction in LPS-induced iNOS protein expression pretreated for 1 hr followed by LPS stimulation and measured after 24 hrs by Western blot analysis; type: functional, cell-based
Method in brief: (§5)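 Western blot in RAW264.7: 1 h pretreatment at 0.5–2 µM, LPS 0.5 µg/mL for 24 h; lysis in RIPA with PMSF and phosphatase inhibitors on ice 30 min, 12% SDS-PAGE, PVDF, primary antibodies overnight at 4 °C, HRP secondary 1:5000 1 h at room temperature; iNOS and COX-2 against β-actin; three separate experiments.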

[9] = Toxicity in C57/BL6 mouse ALI model assessed as induction of inflammatory cell infiltration at 20 mg/kg, ip measured after 48 hrs by H and E staining based histopathological analysis; type: organism-based; conditions: in vivo
Method in brief: (§6)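 Mice given 20 mg/kg i.p. without LPS, compared with controls; lung sections stained with hematoxylin and eosin for edema, hemorrhage, inflammatory cell infiltration and alveolar structure.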

RAW264.7 [10] = test: Inhibition of LPS-induced JNK phosphorylation in mouse RAW264.7 cells pretreated for 1 hr followed by LPS stimulation by Western blot analysis; type: cell-based; method in brief: as §4
RAW264.7 [11] = test: Inhibition of LPS-stimulated NFkappaB activation in mouse RAW264.7 cells assessed as reduction in p65 phosphorylation at 0.5 to 2 uM pretreated for 1 hr followed by LPS stimulation and measured after 30 mins by Western blot analysis; type: cell-based; method in brief: as §4
RAW264.7 [12] = test: Antiinflammatory activity in mouse RAW264.7 cells assessed as reduction in LPS-induced TNF alpha production pretreated for 1 hr followed by LPS stimulation and measured after 24 hrs by ELISA; type: functional, cell-based; method in brief: as §2
Mus musculus [13] = test: Antiinflammatory activity in C57/BL6 mouse ALI model assessed as reduction in LPS-induced pro-inflammatory alterations at 10 to 20 mg/kg, ip pretreated for 30 mins followed by LPS challenge and measured after 48 hrs by H and E staining based histopathological analysis; type: functional, organism-based; method in brief: as §1
RAW264.7 [14] = test: Antiinflammatory activity in mouse RAW264.7 cells assessed as reduction in LPS-induced TLR4 protein expression pretreated for 1 hr followed by LPS stimulation and measured after 30 mins by Western blot analysis; type: functional, cell-based
[15] = Toxicity in C57/BL6 mouse ALI model assessed as induction of destruction of alveolar structure at 20 mg/kg, ip measured after 48 hrs by H and E staining based histopathological analysis; type: organism-based; conditions: in vivo; method in brief: as §6
Mus musculus [16] = test: Antiinflammatory activity in C57/BL6 mouse ALI model assessed as reduction in LPS-induced MPO level in lungs tissue at 10 to 20 mg/kg, ip pretreated for 30 mins followed by LPS challenge and measured after 48 hrs; type: functional, organism-based; method in brief: as §1
Mus musculus [17] = test: Antiinflammatory activity in C57/BL6 mouse ALI model assessed as reduction in LPS-induced pulmonary edema by measuring lung wet/dry weight ratio at 10 to 20 mg/kg, ip pretreated for 30 mins followed by LPS challenge and measured after 48 hrs; type: functional, organism-based; method in brief: as §1
[18] = Toxicity in C57/BL6 mouse ALI model assessed as induction of alveolar hemorrhage at 20 mg/kg, ip measured after 48 hrs by H and E staining based histopathological analysis; type: organism-based; conditions: in vivo; method in brief: as §6
Mus musculus [19] = test: Protection against LPS-induced acute lung injury in C57/BL6 mouse assessed as survival rate at 20 mg/kg, ip pretreated for 30 mins followed by LPS challenge and measured after 48 hrs (reference value: 10%); type: functional
[20] = Toxicity in C57/BL6 mouse ALI model assessed as induction of pro-inflammatory alterations at 20 mg/kg, ip measured after 48 hrs by H and E staining based histopathological analysis; type: organism-based; conditions: in vivo; method in brief: as §6
Mus musculus [21] = test: Antiinflammatory activity in C57/BL6 mouse ALI model assessed as reduction in LPS-induced destruction of alveolar structure at 10 to 20 mg/kg, ip pretreated for 30 mins followed by LPS challenge and measured after 48 hrs by H and E staining based histopathological analysis; type: functional, organism-based; method in brief: as §1
Mus musculus [22] = test: Effect on LPS-induced body weight loss in C57/BL6 mouse at 10 to 20 mg/kg, ip pretreated for 30 mins followed by LPS challenge; type: functional, organism-based; method in brief: as §1
Mus musculus [23] = test: Antiinflammatory activity in C57/BL6 mouse ALI model assessed as reduction in LPS-induced inflammatory cell infiltration at 10 to 20 mg/kg, ip pretreated for 30 mins followed by LPS challenge and measured after 48 hrs by H and E staining based histopathological analysis; type: functional, organism-based; method in brief: as §1
Mus musculus [24] = test: Antiinflammatory activity in C57/BL6 mouse ALI model assessed as reduction in LPS-induced lung edema at 10 to 20 mg/kg, ip pretreated for 30 mins followed by LPS challenge and measured after 48 hrs by H and E staining based histopathological analysis; type: functional, organism-based; method in brief: as §1
Mus musculus [25] = test: Protection against LPS-induced acute lung injury in C57/BL6 mouse assessed as survival rate at 10 to 20 mg/kg, ip pretreated for 30 mins followed by LPS challenge and measured at 24 hrs (reference value: 60%); type: functional
[26] = Toxicity in C57/BL6 mouse ALI model assessed as induction of lung edema at 20 mg/kg, ip measured after 48 hrs by H and E staining based histopathological analysis; type: organism-based; conditions: in vivo; method in brief: as §6
RAW264.7 [27] = test: Antiinflammatory activity in mouse RAW264.7 cells assessed as reduction in LPS-induced COX2 protein expression pretreated for 1 hr followed by LPS stimulation and measured after 24 hrs by Western blot analysis; type: functional, cell-based; method in brief: as §5
RAW264.7 [28] = test: Inhibition of LPS-stimulated NFkappaB activation in mouse RAW264.7 cells assessed as reduction in IkappaB phosphorylation at 0.5 to 2 uM pretreated for 1 hr followed by LPS stimulation and measured after 30 mins by Western blot analysis; type: cell-based; method in brief: as §4
[29] = Toxicity in C57/BL6 mouse ALI model assessed as mortality at 20 mg/kg, ip; type: organism-based; conditions: in vivo
Method in brief: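 Mice were given the compound at 20 mg/kg ip as solutions, with no LPS challenge. They were observed against an untreated control group, and lung sections were then stained with H&E to look for inflammation, hemorrhage, edema and alveolar damage.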

RAW264.7 [30] = test: Inhibition of LPS-stimulated NFkappaB activation in mouse RAW264.7 cells assessed as reduction in LPS-induced IkappaB degradation at 0.5 to 2 uM pretreated for 1 hr followed by LPS stimulation and measured after 30 mins by Western blot analysis; type: cell-based; method in brief: as §4
RAW264.7 [31] = test: Cytotoxicity against LPS-stimulated mouse RAW264.7 cells at 20 uM pretreated for 1 hr followed by LPS stimulation and measured after 24 hrs by MTT assay; conditions: raw264.7, 24 h

Structure (SMILES): COc1ccc(/C=C/c2cc(OC)cc(OC)c2-c2oc3ccc(F)cc3c(=O)c2O)cc1
Activity (Mus musculus [1]): Active
Activity (RAW264.7 [2]): Dose-dependent effect
IC50 (RAW264.7 [2]): 1.12 µM
inhibition (RAW264.7 [3]): Active
Activity (RAW264.7 [4]): Non-Toxic
Activity (RAW264.7 [5]): Non-Toxic
Activity (RAW264.7 [6]): Dose-dependent effect
IC50 (RAW264.7 [6]): 1.35 µM
Activity (RAW264.7 [7]): Non-Toxic
Activity (RAW264.7 [8]): Dose-dependent effect
Activity [9]: Non-Toxic
inhibition (RAW264.7 [10]): inactive
inhibition (RAW264.7 [11]): Active
Activity (RAW264.7 [12]): Dose-dependent effect
IC50 (RAW264.7 [12]): 1.92 µM
Activity (Mus musculus [13]): Active
Activity (RAW264.7 [14]): Dose-dependent effect
Activity [15]: Non-Toxic
Activity (Mus musculus [16]): Active
Activity (Mus musculus [17]): Active
Activity [18]: Non-Toxic
Activity (Mus musculus [19]): 50%
Activity [20]: Non-Toxic
Activity (Mus musculus [21]): Active
Activity (Mus musculus [22]): inactive
Activity (Mus musculus [23]): Active
Activity (Mus musculus [24]): Active
Activity (Mus musculus [25]): 90%
Activity [26]: Non-Toxic
Activity (RAW264.7 [27]): Dose-dependent effect
inhibition (RAW264.7 [28]): Active
Activity [29]: Non-Toxic
inhibition (RAW264.7 [30]): Active

Structure (SMILES): Oc1ccc(/C=C/c2cc(O)cc(O)c2)cc1
inhibition (RAW264.7 [3]): Active

Structure (SMILES): CCOc1ccc(/C=C/c2cc(OC)cc(OC)c2-c2cc(=O)c3cc(OC)ccc3o2)cc1
Activity (RAW264.7 [31]): Non-Toxic

IC50 (RAW264.7 [2]): 5.06 µM
IC50 (RAW264.7 [6]): 4.83 µM
IC50 (RAW264.7 [12]): 7.34 µM
Structure (SMILES): COc1ccc(/C=C/c2cc(OC)cc(OC)c2-c2oc3ccc(Cl)cc3c(=O)c2O)cc1
Activity (RAW264.7 [2]): Dose-dependent effect
inhibition (RAW264.7 [3]): Active
Activity (RAW264.7 [6]): Dose-dependent effect
Activity (RAW264.7 [12]): Dose-dependent effect

Structure (SMILES): COc1cc(/C=C/c2ccc(OCc3ccccc3)cc2)c(-c2cc(=O)c3cc(Br)ccc3o2)c(OC)c1
Activity (RAW264.7 [31]): Non-Toxic

Structure (SMILES): Cc1ccc(-c2cc(C(F)(F)F)nn2-c2ccc(S(N)(=O)=O)cc2)cc1
inhibition (RAW264.7 [3]): Active

Structure (SMILES): COc1ccc(/C=C/c2cc(OC)cc(OC)c2-c2cc(=O)c3cc(OC)ccc3o2)cc1
inhibition (RAW264.7 [3]): Active

Structure (SMILES): COc1ccc(/C=C/c2cc(OC)cc(OC)c2-c2cc(=O)c3cc(OC)c(OC)cc3o2)cc1
Activity (RAW264.7 [31]): Non-Toxic
